Activity calls are given as the source filed them. The rule behind the calls is not given here.

Broadly, the Tmax is the time from dosing to the highest level. The TD50 is the dose at which the toxic effect under study appears in half of the subjects. Read a low TD50 as greater toxicity. What is called AUC is concentration integrated over time. Read a low AUC as less exposure. As usually defined, the Vdss is a proportionality between amount in the body and measured concentration, not a real space. A word on the inhibition: it is the change of the read-out against control, counted positive when it falls.

The subject of series [1] is Vibrio harveyi. Nature of the series: Antimutagenic activity against Vibrio harveyi BB7 assessed as inhibition of NQNO-induced mutagenicity after 48 hrs. The series is classed as functional. The gist of the method:
(§1)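 V. harveyi cultures grown exponentially to A600 0.1 at 30 °C, exposed to test compound for 15 min, then to NQNO, and grown on to A600 0.3–0.4. 5 × 10⁶ cells plated on BOSS agar with neomycin (100, final). Neomycin-resistant colonies counted after 48 h at 30 °C. Result given as % inhibition of NQNO mutagenicity; three independent repeats.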

A short description of series [2]: Ratio of drug level in brain to plasma in CD1 mouse at 12.92 mg/kg, ip administered as single dose measured after 240 mins by LC/ESI-MS/MS analysis. The series is classed as ADME, organism-based. As to conditions: brain and plasma, read-out: BPR.
Series [3] concerns Mus musculus. Briefly: Initial plasma concentration in CD1 mouse at 1 mg/kg, iv measured up to 240 mins by LC/ESI-MS/MS. To be noted: in vivo, 4 h. Type of series: ADME, organism-based.
In series [4] the test system is Mus musculus. Nature of the series: Tmax in CD1 mouse plasma at 12.92 mg/kg, ig measured up to 240 mins by LC/ESI-MS/MS analysis. The series is classed as ADME, organism-based. To be noted: in vivo, po, 4 h.
Series [5] has as its system Mus musculus. Briefly: AUMC (0 to infinity) in CD1 mouse plasma at 12.92 mg/kg, ig measured up to 240 mins by LC/ESI-MS/MS analysis. The series is classed as ADME, organism-based. To be noted: in vivo, po, 4 h.
Series [6] has as its system Rattus norvegicus. Nature of the series: Toxicity in pilocarpine-induced status epilepticus Sprague-Dawley rat assessed as death at 400 mg/kg, ip. Type of series: organism-based. To be noted: in vivo. The essentials:
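Pilocarpine 50 mg/kg ip given to male Sprague-Dawley rats (150–180 g). At the first stage 3–5 seizure (Racine scale), compound was given ip to groups of 8. Deaths and protection were recorded at 0.25–4 h; weight change was measured 24 h after the first stage 3 seizure.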

A short description of series [7]: Neurotoxicity in ip dosed mouse after […] by rotarod test. The series is classed as toxicity, organism-based. To be noted: in vivo. (In general: The rotarod test checks motor coordination on a turning rod.)
Series [8] has as its system Vibrio harveyi. Briefly: Mutagenicity in Vibrio harveyi BB7M assessed as number of colonies after 48 hrs (reference value: 13 to 14 no_unit). To be noted: in vivo. The series is classed as ADME, organism-based. The gist of the method:
(§2)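 Vibrio harveyi mutagenicity test: test compound was added to exponentially growing cultures (A600 = 0.1, 30 °C) and grown to OD600 0.3–0.4. Then 5 × 10^6 cells were plated on BOSS agar with neomycin (final 100 µg/mL) and incubated 48 h at 30 °C. Neomycin-resistant colonies were counted. Triplicate; controls were water, DMSO and NQNO 40 ng/mL.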

In series [9] the test system is Mus musculus. Briefly: AUC (0 to infinity) in CD1 mouse plasma at 1 mg/kg, iv measured up to 240 mins by LC/ESI-MS/MS analysis. Type of series: ADME, organism-based. Details: dose 1 mg/kg, time infinity, route intravenous. As to conditions: in vivo, 4 h.
Series [10] in a line: Tmax in CD1 mouse brain at 12.92 mg/kg, ip measured up to 240 mins by LC/ESI-MS/MS analysis. Type of series: ADME, organism-based.
The test system of series [11] is Vibrio harveyi. Nature of the series: Antimutagenic activity against Vibrio harveyi BB7M assessed as inhibition of NQNO-induced mutagenicity after 48 hrs. The series is classed as functional. The gist of the method:
as §1

Series [12] deals with Mus musculus. Nature of the series: Volume of distribution in steady state in CD1 mouse plasma at 1 mg/kg, iv measured up to 240 mins by LC/ESI-MS/MS analysis. As to conditions: in vivo, 4 h. Type of series: ADME, organism-based.
Series [13] can be described thus: Ratio of drug level in brain to plasma in CD1 mouse at 12.92 mg/kg, ig administered as single dose measured after 5 mins by LC/ESI-MS/MS analysis. As to conditions: brain and plasma, po, read-out: BPR. The series is classed as ADME, organism-based.
Series [14] deals with Vibrio harveyi. Briefly: Mutagenicity in Vibrio harveyi BB7X assessed as number of colonies after 48 hrs (reference value: 15 to 16 no_unit). The series is classed as ADME, organism-based. As to conditions: in vivo. The essentials:
as §2

Series [15] relates to Mus musculus. Nature of the series: Anticonvulsant activity in mouse assessed as protection against 6 Hz psychomotor seizure at 20 mg/kg, ip after 2 hrs. Type of series: functional, organism-based. The essentials: (§3)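 Suspension in 0.5% methylcellulose given ip to mice; corneal stimulation with 0.2 ms monopolar rectangular pulses at 6 Hz for 3 s from a constant current device, mice restrained then released to observation cage. Protected if normal exploratory behaviour resumed within 10 s of stimulation. Scored as protected/tested, 4 mice per group.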

The target of series [16] is Melatonin receptor type 1A (Homo sapiens) (UniProt P48039). Nature of the series: Displacement of [125I]2-iodomelatonin from human recombinant ML1A receptor expressed in CHO cells at 10^-5 M. Type of series: cell-based. The gist of the method: (§4)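 Radioligand binding screen run at a single test concentration of 10^-5 M. Each target used its stated receptor source (human recombinant CHO or HEK-293 cells, endogenous cell lines, or rat tissue membranes) with the listed radioligand.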

Series [17] concerns the target 5-hydroxytryptamine receptor 2B (Homo sapiens, UniProt P41595). Nature of the series: Displacement of [125I](+/-)DOI from human recombinant 5-HT2B receptor expressed in CHO cells at 10^-5 M. The series is classed as cell-based. Background: Displacement assays read how much labelled ligand stays bound in the presence of the test substance.
For series [18], the target named is D(3) dopamine receptor (Homo sapiens) (UniProt P35462). Briefly: Displacement of [3H]methylspiperone from human recombinant Dopamine D3 receptor expressed in CHO cells at 10^-5 M. Type of series: cell-based. The gist of the method: (§5)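 Radioligand displacement screen with the test agent at a single 10^-5 M concentration; receptor source and radioligand per target as tabulated (recombinant human cell lines or rat cerebral cortex/urinary bladder).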

Series [19] deals with D(1B) dopamine receptor (Homo sapiens) (UniProt P21918). Briefly: Displacement of [3H]SCH23390 from human recombinant Dopamine D5 receptor expressed in GH4 cells at 10^-5 M. Type of series: cell-based. The gist of the method: as §5
Series [20] addresses Prostacyclin receptor (Homo sapiens) (UniProt P43119). Nature of the series: Displacement of [3H]iloprost from human recombinant Prostanoid IP receptor expressed in HEK293 cells at 10^-5 M. Type of series: cell-based. The essentials:
as §5

Series [21] concerns Rattus norvegicus. Briefly: Anticonvulsant activity in rat assessed as protection against maximal electric shock-induced seizures at 30 mg/kg, po measured after 2 hrs. The series is classed as functional, organism-based. The gist of the method:
(§6)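 Rats dosed ip or orally as 0.5% methylcellulose suspension; maximal electroshock at listed time. Protection = abolition of hindlimb tonic extension; 4 rats per group, scored protected/tested.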

Series [22] has as its system Mus musculus. Nature of the series: Anticonvulsant activity in mouse assessed as protection against 6 Hz psychomotor seizure at 40 mg/kg, ip after 0.5 hrs. Type of series: functional, organism-based. The essentials: as §3
For series [23], the system named is Mus musculus. Briefly: Anticonvulsant activity in mouse assessed as protection against maximal electric shock-induced seizures at 3 mg/kg, ip measured after 0.5 hrs. The series is classed as functional, organism-based. The gist of the method:
(§7)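 Mice dosed ip with suspension in 0.5% methylcellulose; maximal electroshock applied at the listed time after dosing. Protection = abolition of hindlimb tonic extension component of seizure; reported as animals protected/animals tested.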

The test system of series [24] is Rattus norvegicus. Briefly: Anticonvulsant activity in pilocarpine-induced status epilepticus Sprague-Dawley rat model at 30 mg/kg, ip after 4 hrs during post stage 3 seizure. Type of series: functional, organism-based. The essentials:
(§8)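 Rats given pilocarpine 50 mg/kg ip and observed to first convulsive seizure (Racine stage 3–5, time zero); test drug then given ip in 0.5% methylcellulose. Efficacy = halting further stage 3–5 convulsive seizures; scored protected/tested, time after first stage 3 seizure.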

For series [25], the system named is Mus musculus. Nature of the series: Anticonvulsant activity in mouse assessed as protection against maximal electric shock-induced seizures at 30 mg/kg, ip measured after 4 hrs. The series is classed as functional, organism-based. The gist of the method:
as §7

The species named for series [26] is Rattus norvegicus. Briefly: Displacement of [3H]TCP from rat cerebral cortex PCP receptor at 10^-5 M. Type of series: tissue-based. The gist of the method:
as §5

Series [27] has as its system Rattus norvegicus. Nature of the series: Anticonvulsant activity in rat assessed as protection against maximal electric shock-induced seizures at 30 mg/kg, po measured after 1 hr. The series is classed as functional, organism-based. The gist of the method:
as §6

In series [28] the target is Neurotensin receptor type 1 (Homo sapiens) (UniProt P30989). Briefly: Displacement of [125I]Tyr3-neurotensin from human recombinant NT1 receptor expressed in CHO cells at 10^-5 M. Type of series: cell-based. The gist of the method: as §4
Series [29] deals with Rattus norvegicus. Nature of the series: Anticonvulsant activity in pilocarpine-induced status epilepticus Sprague-Dawley rat model at 100 mg/kg, ip after 2 hrs during post stage 3 seizure. The series is classed as functional, organism-based. The essentials:
as §8

Sequence of D(3) dopamine receptor (Homo sapiens) (P35462 whole entry): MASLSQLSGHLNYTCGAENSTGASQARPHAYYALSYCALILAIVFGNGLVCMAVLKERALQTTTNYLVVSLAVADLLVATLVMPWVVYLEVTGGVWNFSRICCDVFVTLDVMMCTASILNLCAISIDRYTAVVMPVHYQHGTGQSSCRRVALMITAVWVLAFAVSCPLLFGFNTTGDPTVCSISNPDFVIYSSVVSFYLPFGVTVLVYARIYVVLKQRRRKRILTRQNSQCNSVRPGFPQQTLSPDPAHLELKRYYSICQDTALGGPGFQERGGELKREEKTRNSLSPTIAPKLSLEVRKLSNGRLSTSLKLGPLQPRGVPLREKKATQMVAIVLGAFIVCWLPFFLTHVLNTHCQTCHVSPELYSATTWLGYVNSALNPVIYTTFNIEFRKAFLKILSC
Sequence of 5-hydroxytryptamine receptor 2B (P41595 whole entry): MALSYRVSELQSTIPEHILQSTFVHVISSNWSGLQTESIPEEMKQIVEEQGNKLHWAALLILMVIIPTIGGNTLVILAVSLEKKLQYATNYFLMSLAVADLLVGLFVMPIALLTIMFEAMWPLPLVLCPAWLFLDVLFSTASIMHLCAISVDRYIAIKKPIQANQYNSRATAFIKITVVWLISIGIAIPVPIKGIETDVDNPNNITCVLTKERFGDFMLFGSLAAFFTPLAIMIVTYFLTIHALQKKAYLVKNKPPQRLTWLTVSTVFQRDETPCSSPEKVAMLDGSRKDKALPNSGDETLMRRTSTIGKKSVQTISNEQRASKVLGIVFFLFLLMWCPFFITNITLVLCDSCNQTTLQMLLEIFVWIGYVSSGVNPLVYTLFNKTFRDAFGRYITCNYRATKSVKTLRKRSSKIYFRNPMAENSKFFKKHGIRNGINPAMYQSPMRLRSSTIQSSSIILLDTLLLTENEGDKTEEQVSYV
Sequence of D(1B) dopamine receptor (Homo sapiens) (P21918 whole entry): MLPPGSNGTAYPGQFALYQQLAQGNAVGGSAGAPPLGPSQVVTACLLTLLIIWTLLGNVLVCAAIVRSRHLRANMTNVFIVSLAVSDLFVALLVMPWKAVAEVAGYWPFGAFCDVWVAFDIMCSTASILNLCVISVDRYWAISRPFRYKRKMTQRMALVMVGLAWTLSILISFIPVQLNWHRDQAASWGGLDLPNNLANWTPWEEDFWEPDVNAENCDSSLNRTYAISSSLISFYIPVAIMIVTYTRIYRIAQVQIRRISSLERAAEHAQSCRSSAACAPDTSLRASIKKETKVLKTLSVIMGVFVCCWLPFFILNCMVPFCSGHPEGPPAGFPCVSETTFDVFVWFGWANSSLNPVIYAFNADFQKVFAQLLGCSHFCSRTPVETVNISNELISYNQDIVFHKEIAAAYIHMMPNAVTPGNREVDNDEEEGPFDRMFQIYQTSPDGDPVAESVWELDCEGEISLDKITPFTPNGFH
Sequence of Melatonin receptor type 1A (Homo sapiens) (P48039 whole entry): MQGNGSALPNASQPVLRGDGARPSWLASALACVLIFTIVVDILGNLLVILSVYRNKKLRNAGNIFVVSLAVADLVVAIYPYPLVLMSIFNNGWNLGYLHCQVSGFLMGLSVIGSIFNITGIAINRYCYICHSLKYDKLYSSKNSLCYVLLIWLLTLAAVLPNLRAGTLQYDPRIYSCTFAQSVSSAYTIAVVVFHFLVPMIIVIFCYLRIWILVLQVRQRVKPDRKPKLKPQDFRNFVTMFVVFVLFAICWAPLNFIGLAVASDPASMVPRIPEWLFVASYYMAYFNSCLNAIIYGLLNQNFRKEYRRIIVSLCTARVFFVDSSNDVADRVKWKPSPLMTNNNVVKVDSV
Sequence of Prostacyclin receptor (Homo sapiens) (P43119 whole entry): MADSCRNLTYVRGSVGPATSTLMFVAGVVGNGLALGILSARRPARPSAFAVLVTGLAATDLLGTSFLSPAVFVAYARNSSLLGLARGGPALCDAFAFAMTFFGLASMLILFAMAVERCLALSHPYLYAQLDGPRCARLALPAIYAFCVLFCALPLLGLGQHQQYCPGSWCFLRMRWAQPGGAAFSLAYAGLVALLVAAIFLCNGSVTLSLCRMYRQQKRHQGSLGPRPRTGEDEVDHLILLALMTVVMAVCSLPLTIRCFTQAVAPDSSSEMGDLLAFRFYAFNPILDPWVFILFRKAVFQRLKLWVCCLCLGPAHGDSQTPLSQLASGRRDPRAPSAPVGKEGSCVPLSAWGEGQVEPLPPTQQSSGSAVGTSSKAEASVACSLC
Sequence of Neurotensin receptor type 1 (Homo sapiens) (P30989 whole entry): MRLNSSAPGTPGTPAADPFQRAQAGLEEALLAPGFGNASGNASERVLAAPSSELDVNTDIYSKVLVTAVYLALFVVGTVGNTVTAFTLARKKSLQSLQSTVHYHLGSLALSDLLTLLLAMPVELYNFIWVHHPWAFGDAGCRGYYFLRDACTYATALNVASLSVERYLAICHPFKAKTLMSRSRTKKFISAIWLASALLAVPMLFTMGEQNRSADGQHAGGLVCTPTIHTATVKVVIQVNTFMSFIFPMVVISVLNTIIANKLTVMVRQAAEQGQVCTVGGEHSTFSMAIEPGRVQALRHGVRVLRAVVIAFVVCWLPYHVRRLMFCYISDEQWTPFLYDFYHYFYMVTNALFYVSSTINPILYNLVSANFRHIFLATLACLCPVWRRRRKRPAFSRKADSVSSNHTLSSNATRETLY

On to `Cc1cccc(C)c1OCCOCCN[C@H](C)CO.Cl`, for which the “inhibition (INH)” value was 75% in series [1] and 69% in series [11]. Besides, the Kp at 4 h in series [2] was determined as 1.94. In addition, in series [3], the C0 came to 2200 ng/mL. Further, the Tmax in series [4] was 5 min; in [10], 15 min. Moreover, in series [5], the AUMC came to 266 ng·h²/mL. In addition, the results for the Activity entry in [6], in [8] and in series [14] were “Non-toxic”, 22 and 25, respectively. Further, the TD50 at […] in series [7] was found to be 33.3 mg/kg. The same compound returned an AUC in series [9] of 1030 ng·h/mL. For the same compound, the Vdss in series [12] came to 0.8997 L/kg. Besides, in series [13], the Kp at 5 min came out at 1.73.

For `Cc1cccc(C)c1OCCOCCN[C@@H](C)CO`, the outcome in series [15], in series [21], in series [23], in series [24], in [25] and in series [27] was inactive. In addition, the inhibition in series [16] is -7.5%; in series [17], 78.8%; in series [18] it was 57.4%; in series [19] it was 5.2%; in [20], -6%; in series [26] it was 5.8%. Moreover, the result in [22] was Active.

For the compound `Cc1cccc(C)c1OCCOCCN[C@H](C)CO`, the inhibition in [28] was -4.2%; in series [17] it was 89.4%; in series [18], 44.1%; in series [19], 10.1%; in series [26], 9.6%. Further, the outcome in series [23], in series [24], in series [25] and in series [29] was inactive.
